Experimental data gathered from unrelated publications.
Compare with care: the assays were run in different laboratories.
Target: Tyrosine-protein kinase ZAP-70 (ZAP70, Homo sapiens, UniProt P43403)
Sequence (P43403 1-619, as in one of the studies): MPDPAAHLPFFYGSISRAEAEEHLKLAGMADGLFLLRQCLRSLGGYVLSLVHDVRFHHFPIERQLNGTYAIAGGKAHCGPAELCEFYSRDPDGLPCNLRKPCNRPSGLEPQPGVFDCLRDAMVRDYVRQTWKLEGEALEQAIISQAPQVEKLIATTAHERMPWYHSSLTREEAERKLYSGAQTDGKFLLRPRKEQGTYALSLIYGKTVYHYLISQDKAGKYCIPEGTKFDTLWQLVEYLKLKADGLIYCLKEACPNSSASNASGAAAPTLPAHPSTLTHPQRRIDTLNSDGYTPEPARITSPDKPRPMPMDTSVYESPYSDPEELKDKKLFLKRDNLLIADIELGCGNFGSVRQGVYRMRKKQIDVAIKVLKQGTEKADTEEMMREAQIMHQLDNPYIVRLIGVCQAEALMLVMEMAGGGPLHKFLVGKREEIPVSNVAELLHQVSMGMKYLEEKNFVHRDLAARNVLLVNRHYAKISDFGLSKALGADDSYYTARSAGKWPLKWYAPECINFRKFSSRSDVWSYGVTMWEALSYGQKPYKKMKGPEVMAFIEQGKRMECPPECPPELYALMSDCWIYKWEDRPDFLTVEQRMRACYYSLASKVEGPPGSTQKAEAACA

Structure (SMILES) | assay | conditions | measurement | value
CCCCC(=O)Nc1ccc(-c2ccc3ncn(CCC)c(=O)c3c2)cn1 | binding, competition with immobilised ligand | 0.5 µM | remaining binding | 98%
COc1ccc2oc(-c3ccc4nc(N)oc4c3)c/c(=N\c3ccccc3NC(=O)CCN)c2c1 | binding | 1 µM | remaining binding | 88%
Cc1ccc(NC(=O)c2ccnc(C(F)(F)F)c2)cc1-c1cc(OCCO)nc(N2CCOCC2)c1 | binding | 1 µM | remaining binding | 100%
CC#CC(=O)N1CCC[C@H]1c1nc(-c2ccc(C(=O)Nc3ccccn3)cc2)c2c(N)nccn12 | enzyme activity, inhibitor | 1 µM | inhibition | 8%
C#Cc1cnc(Nc2ccnc(CO)c2)nc1Nc1ccccc1S(C)(=O)=NC#N (stereo not drawn) | cell-free assay | 1 µM | remaining signal | 100%
C=CC(=O)N1CCC([C@@H]2CCNc3c(C(N)=O)c(-c4ccc(Oc5ccccc5)cc4)nn32)CC1 | enzyme activity, inhibitor | 1 µM | inhibition | 2%
N#Cc1ccc(NC(=O)Nc2ccccc2)cc1 | cell-free assay, competition with immobilised ligand | 25 µM | remaining binding | 91%
CN1CCN(C(=O)c2ccc(NC(=O)Nc3ccc(N(C)c4ccnc(Nc5ccc(CS(C)(=O)=O)cc5)n4)cc3)cc2)CC1 | binding | 1 µM | remaining binding | 65%
CC(C)S(=O)(=O)c1ccc2nccc(Nc3ccc4sc(C5CCCC5)nc4c3)c2c1 | enzyme activity, inhibitor | 1 µM | activity vs control | 100%
